Laboratory results from paper PMC6688905 (Journal of medicinal chemistry, 2018).
Entries after “also recorded” stand apart in the source; their conditions may differ. Each block holds one molecule with its values, some of them ahead of it.

Columns and labels:
[1] = NMR-based reactivity of electrophile toward Nα-acetyl lysine; assay type: physicochemical; settings: 100 mM phosphate buffer pH 7.4, ten-fold excess of N^α-acetyl lysine, 25 °C
aurora kinase A (AURKA) = target: T1, aurora kinase A (AURKA) (Homo sapiens, UniProt O14965); experiment: KINOMEscan kinase selectivity panel; assay type: binding; settings: 1 μM
T1 sequence (O14965 1-403): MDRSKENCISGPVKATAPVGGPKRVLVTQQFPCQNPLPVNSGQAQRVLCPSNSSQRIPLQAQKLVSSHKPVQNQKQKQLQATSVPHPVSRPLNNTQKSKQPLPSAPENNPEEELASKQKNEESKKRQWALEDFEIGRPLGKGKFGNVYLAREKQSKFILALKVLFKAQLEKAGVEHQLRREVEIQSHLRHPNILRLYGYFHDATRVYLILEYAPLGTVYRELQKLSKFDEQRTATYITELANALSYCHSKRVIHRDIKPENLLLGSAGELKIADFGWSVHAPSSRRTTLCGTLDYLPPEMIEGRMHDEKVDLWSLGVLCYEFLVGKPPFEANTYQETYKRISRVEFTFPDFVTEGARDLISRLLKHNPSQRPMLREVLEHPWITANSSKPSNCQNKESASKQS

PI3Kα (p110α/p85α) = PI3Kα (p110α/p85α) (Homo sapiens, UniProt P42336); experiment: MS timecourse for covalent modification of PI3K; settings: 4 μM neolymphostin A with 2 μM PI3Kα
PI3Kα (p110α/p85α), sequence (P42336 whole entry, species assumed): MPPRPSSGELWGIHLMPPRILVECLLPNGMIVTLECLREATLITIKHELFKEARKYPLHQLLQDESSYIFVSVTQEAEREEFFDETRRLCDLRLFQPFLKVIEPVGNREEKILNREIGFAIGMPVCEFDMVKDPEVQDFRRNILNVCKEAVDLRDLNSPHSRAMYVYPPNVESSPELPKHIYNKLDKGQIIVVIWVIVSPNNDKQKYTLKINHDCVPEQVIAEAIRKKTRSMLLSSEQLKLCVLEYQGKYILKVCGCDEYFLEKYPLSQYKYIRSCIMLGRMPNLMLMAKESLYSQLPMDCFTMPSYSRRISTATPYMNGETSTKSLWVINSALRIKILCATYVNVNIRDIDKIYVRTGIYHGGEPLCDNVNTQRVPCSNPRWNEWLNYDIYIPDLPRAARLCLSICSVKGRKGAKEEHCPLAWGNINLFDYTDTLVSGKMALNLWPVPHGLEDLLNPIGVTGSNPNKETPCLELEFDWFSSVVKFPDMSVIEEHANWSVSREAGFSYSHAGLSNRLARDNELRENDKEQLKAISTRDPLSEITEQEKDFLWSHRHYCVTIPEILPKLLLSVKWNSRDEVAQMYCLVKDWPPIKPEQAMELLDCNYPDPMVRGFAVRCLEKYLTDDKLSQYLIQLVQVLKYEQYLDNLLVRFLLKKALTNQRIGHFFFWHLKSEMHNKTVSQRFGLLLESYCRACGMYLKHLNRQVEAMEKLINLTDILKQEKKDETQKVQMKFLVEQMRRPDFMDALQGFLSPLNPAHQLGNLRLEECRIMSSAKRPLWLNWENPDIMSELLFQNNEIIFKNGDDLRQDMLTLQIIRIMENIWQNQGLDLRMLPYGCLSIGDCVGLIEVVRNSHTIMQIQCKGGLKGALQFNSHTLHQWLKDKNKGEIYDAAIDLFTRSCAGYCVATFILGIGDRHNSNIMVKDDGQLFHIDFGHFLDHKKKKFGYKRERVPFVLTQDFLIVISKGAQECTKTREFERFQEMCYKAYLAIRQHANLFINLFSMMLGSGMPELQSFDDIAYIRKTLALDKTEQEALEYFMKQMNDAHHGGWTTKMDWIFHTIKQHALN
PI3Kα (p110α/p85α), sequence (P27986 whole entry partner, species assumed): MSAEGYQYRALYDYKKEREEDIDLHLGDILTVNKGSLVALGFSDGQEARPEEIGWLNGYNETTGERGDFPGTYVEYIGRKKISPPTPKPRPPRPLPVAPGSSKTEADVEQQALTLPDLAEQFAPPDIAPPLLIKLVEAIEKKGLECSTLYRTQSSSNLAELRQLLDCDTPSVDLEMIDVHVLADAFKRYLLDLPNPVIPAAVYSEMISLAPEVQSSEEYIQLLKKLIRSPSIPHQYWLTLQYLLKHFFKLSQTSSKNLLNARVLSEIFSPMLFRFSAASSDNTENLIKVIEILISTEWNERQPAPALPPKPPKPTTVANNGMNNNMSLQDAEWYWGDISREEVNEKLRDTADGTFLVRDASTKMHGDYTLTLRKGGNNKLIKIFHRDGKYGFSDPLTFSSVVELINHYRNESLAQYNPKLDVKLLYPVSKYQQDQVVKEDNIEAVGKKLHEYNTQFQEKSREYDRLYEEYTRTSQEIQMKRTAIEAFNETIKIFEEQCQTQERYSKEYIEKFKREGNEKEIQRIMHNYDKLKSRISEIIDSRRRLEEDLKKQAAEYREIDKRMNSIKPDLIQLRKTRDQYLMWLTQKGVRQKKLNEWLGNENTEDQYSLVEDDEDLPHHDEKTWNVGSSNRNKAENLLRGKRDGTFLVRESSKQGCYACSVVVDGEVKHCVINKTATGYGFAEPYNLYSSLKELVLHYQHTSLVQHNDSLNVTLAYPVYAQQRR

[2] = behaviour in buffer at higher concentrations; assay type: physicochemical
[3] = system: EGFR and ERK1/2 phosphorylation in EGF-stimulated HeLa cells; experiment: PI3K inhibition in live cells, Western blot of EGFR and ERK1/2 phosphorylation; assay type: cell-based; settings: serum-starved HeLa cells, 10 min pretreatment, EGF stimulation
Procedure, shortened: (§1)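 HeLa cells were serum-starved overnight, then pretreated 10 min with test compound at the indicated concentrations and stimulated with 10 ng mL−1 EGF for 5 min. Cells were lysed in boiling SDS sample buffer and protein was quantified at 660 nm. Equal protein was run on SDS-PAGE, Western-blotted with ECL detection, and probed for AKT, pAKT Ser473/Thr308, ERK1/2, pERK1/2 Thr202/Tyr204, EGFR, pEGFR Tyr1068 and GAPDH.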

[4] = target: T2, Polo-like kinase 4 (PLK4) (Homo sapiens, UniProt O00444); experiment: KINOMEscan kinase selectivity panel; assay type: binding; settings: 1 μM
T2 sequence (O00444 1-970): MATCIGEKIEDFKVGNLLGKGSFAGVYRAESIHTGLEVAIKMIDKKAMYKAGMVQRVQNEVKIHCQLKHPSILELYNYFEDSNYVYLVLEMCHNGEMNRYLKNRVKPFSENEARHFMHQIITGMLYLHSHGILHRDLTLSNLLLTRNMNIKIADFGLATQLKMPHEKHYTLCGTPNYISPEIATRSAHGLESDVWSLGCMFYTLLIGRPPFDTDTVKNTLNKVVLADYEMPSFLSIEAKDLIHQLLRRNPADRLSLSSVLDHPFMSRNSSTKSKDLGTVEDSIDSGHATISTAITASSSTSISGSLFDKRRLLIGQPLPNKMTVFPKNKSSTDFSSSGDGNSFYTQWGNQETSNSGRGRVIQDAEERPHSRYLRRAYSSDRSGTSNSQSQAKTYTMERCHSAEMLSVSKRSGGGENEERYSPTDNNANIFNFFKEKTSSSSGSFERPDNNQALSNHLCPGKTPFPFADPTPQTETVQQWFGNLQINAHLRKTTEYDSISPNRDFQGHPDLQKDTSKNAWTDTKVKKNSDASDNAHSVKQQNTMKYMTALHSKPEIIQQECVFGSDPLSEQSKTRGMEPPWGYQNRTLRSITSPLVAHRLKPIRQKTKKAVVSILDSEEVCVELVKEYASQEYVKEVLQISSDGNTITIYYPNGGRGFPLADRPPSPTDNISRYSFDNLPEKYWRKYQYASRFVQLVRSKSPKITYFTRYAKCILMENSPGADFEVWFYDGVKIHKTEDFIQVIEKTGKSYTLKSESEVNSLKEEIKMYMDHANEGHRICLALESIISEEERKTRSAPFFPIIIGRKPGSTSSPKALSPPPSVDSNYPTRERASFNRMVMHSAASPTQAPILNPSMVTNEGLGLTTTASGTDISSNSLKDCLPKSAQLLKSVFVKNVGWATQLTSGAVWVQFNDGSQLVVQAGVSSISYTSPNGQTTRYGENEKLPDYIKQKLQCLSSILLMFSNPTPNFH

[5] = target: c-Jun N-terminal kinase 3 (JNK3) (Homo sapiens, UniProt P53779); experiment: KINOMEscan kinase selectivity panel; assay type: binding; settings: 1 μM
c-Jun N-terminal kinase 3 (JNK3), sequence (P53779 whole entry): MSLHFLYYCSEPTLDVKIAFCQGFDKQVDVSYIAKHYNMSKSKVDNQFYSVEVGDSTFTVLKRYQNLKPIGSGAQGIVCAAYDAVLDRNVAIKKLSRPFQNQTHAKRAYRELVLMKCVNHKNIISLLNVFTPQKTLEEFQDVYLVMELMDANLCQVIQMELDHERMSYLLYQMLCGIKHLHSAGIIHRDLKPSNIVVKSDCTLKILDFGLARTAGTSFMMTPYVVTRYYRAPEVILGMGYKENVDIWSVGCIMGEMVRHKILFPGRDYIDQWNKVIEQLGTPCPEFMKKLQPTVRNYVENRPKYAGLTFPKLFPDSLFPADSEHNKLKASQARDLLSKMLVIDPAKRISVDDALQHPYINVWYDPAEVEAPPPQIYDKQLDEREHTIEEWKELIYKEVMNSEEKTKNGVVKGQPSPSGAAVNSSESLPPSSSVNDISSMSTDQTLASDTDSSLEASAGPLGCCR

aurora kinase B (AURKB) = aurora kinase B (AURKB) (Homo sapiens, UniProt Q96GD4); experiment: KINOMEscan kinase selectivity panel; assay type: binding; settings: 1 μM
aurora kinase B (AURKB), sequence (Q96GD4 whole entry): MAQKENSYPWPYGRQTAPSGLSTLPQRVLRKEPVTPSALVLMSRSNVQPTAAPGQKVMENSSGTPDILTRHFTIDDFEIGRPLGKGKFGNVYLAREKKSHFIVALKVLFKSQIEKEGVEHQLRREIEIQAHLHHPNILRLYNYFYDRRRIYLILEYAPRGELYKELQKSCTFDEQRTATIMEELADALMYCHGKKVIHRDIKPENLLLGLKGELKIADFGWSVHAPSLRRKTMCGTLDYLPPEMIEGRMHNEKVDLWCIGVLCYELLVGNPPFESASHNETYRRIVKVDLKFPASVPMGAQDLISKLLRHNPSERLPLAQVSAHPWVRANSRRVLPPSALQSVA

[6] = target: c-Jun N-terminal kinase 1 (JNK1) (Homo sapiens, UniProt P45983); experiment: KINOMEscan kinase selectivity panel; assay type: binding; settings: 1 μM
c-Jun N-terminal kinase 1 (JNK1), sequence (P45983 whole entry): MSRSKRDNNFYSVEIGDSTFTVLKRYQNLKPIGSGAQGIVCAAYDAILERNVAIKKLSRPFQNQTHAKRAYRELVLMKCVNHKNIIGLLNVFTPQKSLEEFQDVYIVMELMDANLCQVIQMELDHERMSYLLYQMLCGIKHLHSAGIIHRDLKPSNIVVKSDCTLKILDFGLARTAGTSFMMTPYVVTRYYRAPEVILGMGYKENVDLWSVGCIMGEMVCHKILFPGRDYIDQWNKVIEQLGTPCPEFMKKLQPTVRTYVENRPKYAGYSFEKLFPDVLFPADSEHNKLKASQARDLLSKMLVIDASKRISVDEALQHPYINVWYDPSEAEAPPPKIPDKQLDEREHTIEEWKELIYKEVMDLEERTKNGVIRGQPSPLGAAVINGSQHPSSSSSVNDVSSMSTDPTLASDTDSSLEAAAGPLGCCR

[7] = system: AKT phosphorylation (Ser473, Thr308) in EGF-stimulated HeLa cells; experiment: PI3K inhibition in live cells, Western blot of AKT phosphorylation; assay type: cell-based; settings: serum-starved HeLa cells, 10 min pretreatment, EGF stimulation
Procedure, shortened: as §1

[8] = system: National Cancer Institute 60-cell line panel; experiment: NCI 60-cell line anticancer screen; assay type: cell-based; settings: read-out: GI50 values
Procedure, shortened: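 Cancer cell lines covering leukemia, non-small cell lung, colon, CNS, melanoma, ovarian, renal, prostate and breast were tested with 5-point dose-response curves, top concentration 50 μM. GI50, TGI and LC50 were calculated from the curves.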

[9] = target: c-Jun N-terminal kinase 2 (JNK2) (Homo sapiens, UniProt P45984); experiment: KINOMEscan kinase selectivity panel; assay type: binding; settings: 1 μM
c-Jun N-terminal kinase 2 (JNK2), sequence (P45984 whole entry): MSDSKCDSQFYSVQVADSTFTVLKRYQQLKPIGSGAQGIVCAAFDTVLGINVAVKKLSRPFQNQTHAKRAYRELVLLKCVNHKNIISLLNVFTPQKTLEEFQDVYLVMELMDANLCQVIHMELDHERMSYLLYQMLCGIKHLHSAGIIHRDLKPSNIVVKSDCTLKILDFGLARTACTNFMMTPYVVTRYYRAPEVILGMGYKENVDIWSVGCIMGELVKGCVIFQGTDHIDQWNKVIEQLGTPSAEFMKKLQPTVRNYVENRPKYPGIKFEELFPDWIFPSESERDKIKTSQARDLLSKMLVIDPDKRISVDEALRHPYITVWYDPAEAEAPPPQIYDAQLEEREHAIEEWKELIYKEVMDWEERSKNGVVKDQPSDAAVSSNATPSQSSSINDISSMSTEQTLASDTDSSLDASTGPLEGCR

PI3Kα = PI3Kα (Homo sapiens, UniProt P42336); experiment: KINOMEscan kinase selectivity panel; assay type: binding; settings: 1 μM
PI3Kα, sequence (P42336 whole entry): as the sequence (P42336 whole entry, species assumed) above

Structure (SMILES): CO/C=C/C(=O)c1ccccn1 [compound 6, (E)-3-methoxy-1-(pyridin-2-yl)prop-2-en-1-one]
reaction with N^α-acetyl lysine [1]: no reaction was observed

% vs. control (aurora kinase A (AURKA)): 1.5% | time to complete covalent modification of the kinase (PI3Kα (p110α/p85α)): ≤ 2 min | % vs. control [4]: 0.95% | % vs. control [5]: 0.2% | % vs. control (aurora kinase B (AURKB)): 1.9% | % vs. control [6]: 0.25% | % vs. control [9]: 0.15% | % vs. control (PI3Kα): 0%
Structure (SMILES): CO/C=C/C(=O)c1cc2c3c(c(N)cc(NC(=O)C(C)C)c3n1)N=C2 [neolymphostin, neolymphostin A]
solubility behaviour [2]: appears to aggregate and “crash out” of solution at higher concentrations in buffer | effect on EGFR or ERK1/2 phosphorylation [3]: did not affect phosphorylation of EGFR or ERK1/2; also recorded: no apparent effect | effect on AKT phosphorylation [7]: blocked phosphorylation of AKT at S473 and T308 | GI50 [8]: 6 to 840 nM

Structure (SMILES): CC(C)C(=O)Nc1cc(N)c2c3c(cc(C(=O)CCO)nc13)C=N2 [neolymphostinol]
effect on AKT phosphorylation [7]: largely unaffected

Structure (SMILES): COC[C@H]1OC(=O)c2coc3c2[C@@]1(C)C1=C(C3=O)[C@@H]2CCC(=O)[C@@]2(C)C[C@H]1OC(C)=O [wortmannin, reference compound]
effect on EGFR or ERK1/2 phosphorylation [3]: without affecting phosphorylation of EGFR or ERK1/2 | effect on AKT phosphorylation [7]: blocked phosphorylation of AKT on Ser473 and Thr308
